The values below come from ChEMBL document CHEMBL5715947 (Blood Cancer J, 2011).

The test system of data set [1] is Receptor-type tyrosine-protein kinase FLT3 (Homo sapiens), P36888 [UNDEFINED MUTATION]. In words: Inhibition of FLT3-ITD mutant in human MV4-11 cells assessed as reduction in phosphorylated FLT3 protein expression up to 1000 nM incubated for 3 hrs by Western blot analysis. The data set is classed as cell-based. A general note: In western blotting, separated proteins are transferred to a membrane and probed.
Chain of Receptor-type tyrosine-protein kinase FLT3 (Homo sapiens), P36888 [UNDEFINED MUTATION] (P36888 whole entry, looked up, stated change not applied): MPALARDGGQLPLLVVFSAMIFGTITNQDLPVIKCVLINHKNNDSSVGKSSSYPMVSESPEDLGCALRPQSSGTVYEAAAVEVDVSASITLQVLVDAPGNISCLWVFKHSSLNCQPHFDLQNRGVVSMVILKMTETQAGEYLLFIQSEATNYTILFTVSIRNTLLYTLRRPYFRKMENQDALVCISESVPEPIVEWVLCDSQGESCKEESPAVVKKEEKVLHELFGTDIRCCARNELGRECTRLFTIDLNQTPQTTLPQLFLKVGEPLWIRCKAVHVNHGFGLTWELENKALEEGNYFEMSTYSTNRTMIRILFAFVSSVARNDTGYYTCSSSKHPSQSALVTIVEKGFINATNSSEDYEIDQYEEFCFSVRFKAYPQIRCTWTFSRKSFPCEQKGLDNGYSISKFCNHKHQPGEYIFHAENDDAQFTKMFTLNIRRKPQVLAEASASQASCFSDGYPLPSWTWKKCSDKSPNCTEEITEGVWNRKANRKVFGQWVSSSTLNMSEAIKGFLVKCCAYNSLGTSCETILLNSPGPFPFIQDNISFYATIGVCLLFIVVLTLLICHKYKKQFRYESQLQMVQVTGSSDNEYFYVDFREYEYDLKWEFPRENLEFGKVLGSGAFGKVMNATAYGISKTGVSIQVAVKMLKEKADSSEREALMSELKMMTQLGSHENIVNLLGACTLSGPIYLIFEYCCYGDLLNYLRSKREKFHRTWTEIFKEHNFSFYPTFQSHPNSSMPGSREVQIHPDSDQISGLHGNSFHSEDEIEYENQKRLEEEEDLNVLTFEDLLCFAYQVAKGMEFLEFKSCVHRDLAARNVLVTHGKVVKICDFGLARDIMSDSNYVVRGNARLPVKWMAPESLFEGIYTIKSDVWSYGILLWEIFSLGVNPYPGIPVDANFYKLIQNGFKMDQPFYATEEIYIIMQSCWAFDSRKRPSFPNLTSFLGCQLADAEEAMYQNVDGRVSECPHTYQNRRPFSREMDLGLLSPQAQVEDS

For data set [2], the system named is MV4-11. In words: Down regulation of JAK2 protein expression level in human MV4-11 cells harboring FLT3-ITD mutant at 5 nM after 24 hrs by Western blot analysis. The format is functional, cell-based.
In data set [3] the test system is Receptor-type tyrosine-protein kinase FLT3 (Homo sapiens), P36888 [UNDEFINED MUTATION]. The note with it: MV4-11, dose 5.0 nM, time 24.0 hrs.
Data set [4] has as its system MV4-11. In words: Down regulation of JAK2 protein expression level in human MV4-11 cells harboring FLT3-ITD mutant at 18 nM after 24 hrs by Western blot analysis. The format is functional, cell-based.
A short description of data set [5]: Selectivity ratio of IC50 for antiproliferative activity against human linifanib-resistant MV4-11 cells harboring FLT3-ITD mutant to IC50 for antiproliferative activity against human MV4-11 cells harboring FLT3-ITD mutant. The format is functional. The method in brief: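 Linifanib-resistant MV4-11 (MV4-11-R) and parental MV4-11 (MV4-11-P) cells, 2000–6000 cells/well, dosed on the seeding day in triplicate for 48 h, with final DMSO 0.1%. Viability was read by CellTiter-Glo luminescence. IC50 for each line came from dose-response curves, and the ratio is the resistant-line IC50 divided by the parental IC50.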

Data set [6] relates to MV4-11. In words: Synergistic antiproliferative activity against human MV4-11 cells harboring FLT3-ITD mutant assessed as combination index at ED50 concentration incubated for 48 hrs in presence of JAKi-1 by CellTiter-Glo assay. The data set is classed as functional. Summed up: (§1)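 Two drugs combined at a constant ratio based on each one's individual IC50. […] Cells seeded 2000–6000/well and treated the same day in triplicate for 48 h. Viability read by CellTiter-Glo. Synergy from dose-response data of the combination. Final DMSO 0.1%.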

Data set [7] has as its system MV4-11. The data set can be described thus: Synergistic antiproliferative activity against human MV4-11 cells harboring FLT3-ITD mutant assessed as combination index at ED90 concentration incubated for 48 hrs in presence of JAKi-1 by CellTiter-Glo assay. The data set is classed as functional. Summed up:
as §1

Data set [8] is described as follows: Toxicity in BALB/c nude mouse xenografted with human MV4-11 cells harboring FLT-3 ITD mutant assessed as change in body weight at 25 to 100 mg/kg, po administered daily for 21 days. The data set is classed as organism-based. The note with it: in vivo, 504 h, dose 25-100 mg/kg, time 21 day. On the technique in general: Xenograft models place foreign cells or tissue in a host animal.

Active and inactive are the calls of the source. No cut-off for these calls is given here.

Consider `CC(C)(C)c1nc2c3ccc(F)cc3c3c(=O)[nH]ccc3c2[nH]1`, for which, in data set [1], the inhibition result was “inactive”.
Take `CCN(CC)CCNC(=O)c1c(C)[nH]c(/C=C2\C(=O)Nc3ccc(F)cc32)c1C`: in the data set with MV4-11 [2], the outcome was inactive. The inhibition entry in data set [3] is “Active”.
Consider `Cc1cc(Nc2cc(N3CCN(C)CC3)nc(Sc3ccc(NC(=O)C4CC4)cc3)n2)n[nH]1`, for which the result with MV4-11 [4] was inactive.
Consider `Cc1ccc(F)c(NC(=O)Nc2ccc(-c3cccc4[nH]nc(N)c34)cc2)c1` [LINIFANIB], for which the outcome with MV4-11 [2] was inactive. Besides, in data set [5], the “Ratio IC50” value worked out at 127. Also, the CI with MV4-11 [6] worked out at 0.73; in the data set on MV4-11 [7], 0.8. The inhibition entry in data set [3] was “Active”.
With `C1=C/COCc2cc(ccc2OCCN2CCCC2)Nc2nccc(n2)-c2cccc(c2)COC/1` [PACRITINIB], the Activity entry in data set [8] is recorded as “Non-Toxic”.
